PfHsp90 yeast 2 = growth inhibition of yeast expressing Plasmodium Hsp90; S. cerevisiae expressing PfHsp90, BacTiter-Glo ATP, 48 h; yeast lacking PDR1 and PDR3 efflux regulators; inhibition, % at 9.4 µM; 0.32% of 310,000 active; AID 504621;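 active means every replicate shows inhibition above about 80%, whatever the replicate mean, limit read from the data; inconclusive means mean inhibition reaches the set limit but some replicate falls short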
DENV2 CPE = inhibitors of DENV2 cytopathic effect; DENV2-infected cells, cytopathic effect rescue, plate reader; CPE inhibition, % at 9.99 µM; 1.7% of 350,000 active; in the data active means CPE inhibition above about 20%, passing the limit was not always enough; inconclusive means no clear call, values can overlap the other calls; tested in BHK-21 cells
AF4-AF9 inh = blocks AF4 peptide binding to human AF9. AlphaScreen, biotin-AF4 peptide binding to FLAG-AF9. AID 651704. inhibition, % at 10 µM. 0.47% of 350,000 active. P42568;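 active means every replicate reaching a set inhibition limit, whatever the replicate mean, cut at about 25% in these data; inconclusive means mean inhibition reaches that limit but some replicates miss it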
Target sequence (P42568 whole entry, looked up): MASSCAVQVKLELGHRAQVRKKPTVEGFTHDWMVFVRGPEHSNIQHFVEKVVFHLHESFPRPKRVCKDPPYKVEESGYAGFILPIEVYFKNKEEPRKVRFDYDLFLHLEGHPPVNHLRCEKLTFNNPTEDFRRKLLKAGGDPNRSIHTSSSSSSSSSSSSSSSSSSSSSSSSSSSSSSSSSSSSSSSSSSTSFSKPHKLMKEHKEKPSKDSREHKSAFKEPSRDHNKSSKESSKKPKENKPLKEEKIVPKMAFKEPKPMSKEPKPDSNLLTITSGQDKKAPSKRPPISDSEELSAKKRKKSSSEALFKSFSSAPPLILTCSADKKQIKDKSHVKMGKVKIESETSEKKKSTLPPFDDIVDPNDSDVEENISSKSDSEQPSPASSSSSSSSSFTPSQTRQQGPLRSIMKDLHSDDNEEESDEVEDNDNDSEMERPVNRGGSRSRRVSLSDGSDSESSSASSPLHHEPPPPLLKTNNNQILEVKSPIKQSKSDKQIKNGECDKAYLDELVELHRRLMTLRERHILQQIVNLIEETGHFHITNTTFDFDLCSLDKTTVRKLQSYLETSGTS
rRNA inh HTS = selective bacterial rRNA inhibition in E. coli. AID 720706. E. coli WT GFP vs humanized-ribosome RFP mutants, fluorescence, 24 h; hits give low values; DMSO median 0, no signal -100. 1.6% of 350,000 active. GFP signal change (wild-type ribosome), % (no concentration beside the values);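 active means significant combined selectivity score with lowered wild-type GFP, culture density cut under 30%, mutant RFP and density less affected; inactive means any of these conditions unmet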
S100A4 inh HTS = inhibitors of human S100A4 binding to myosin IIA peptide; P26447; S100A4/TAMRA-MyoIIA peptide fluorescence polarization; inhibition, % at 10.7 µM; 0.14% of 360,000 active; AID 652163;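 active means mean inhibition of at least 70% across replicates, with every replicate also reaching that level; inconclusive means mean inhibition reaches 70% but some replicates fall short; inactive means mean inhibition below 70%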
Target sequence (P26447 whole entry, looked up): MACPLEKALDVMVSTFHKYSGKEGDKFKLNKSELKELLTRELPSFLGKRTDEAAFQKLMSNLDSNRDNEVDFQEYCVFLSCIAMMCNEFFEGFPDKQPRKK
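System – human S100A4 monomer protein, biochemical binding assay · Buffer or medium – Calcium-containing HEPES buffer, pH 7.2 · Timing – 5 min between mix addition and reading · Also added – TAMRA-labelled myosin IIA heavy-chain peptide probe, 5 nM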
Cneo AK release = Cryptococcus neoformans lysis via adenylate kinase release; C. neoformans lysis, adenylate kinase release luminescence, 4 h; normalised: neutral wells 0, clomiphene wells 100; 0.2% of 360,000 active; lysis activity, % at 15 µM;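 active means mean lysis activity across replicates of at least 80%, whatever share of replicates individually reach that level; inactive means mean lysis activity below 80%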
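Test system: log-phase Cryptococcus neoformans yeast cells; Quantity: yeast cell density of 5 × 10^6 cells/mL; Buffer or medium: YPD; Doses: single compound concentration per well; Timing: 4 h at 37 °C static, read 1 h later; Measured by: AK luminescence; Read-out basis: lysis from increased AK signal; Control set: Clomiphene as positive control.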
Alpha interfer = AlphaScreen signal interference counter-screen hit | shares compounds with AF4-AF9 inh | signal luminescence | AC50, µM (titrated, usually from 12 µM) | 45% of 530 active | AID 720494; cut-off not given, nearly all actives have AC50 up to about 14 µM
Each line names hits and unclear results; the compound was inactive in the other large screens (follow-up assays come after a bar, where shown); ! = not active in a repeat. Most compounds without a hit are left out; they make up all but 3.2% or so of the library.

Cc1ccccc1S(=O)(=O)N1CC[C@@H]2[C@H](CO)N(C)c3ccc(C#Cc4ccc(F)cc4)cc3[C@@H]21	none (no result: PfHsp90 yeast 2)
COc1ccc(NC2CCCN(Cc3cccc4cnccc34)C2)cc1OC (stereo not drawn)	AF4-AF9 inh 26.1 | Alpha interfer inactive
COc1ccc(/C=N/N2CCN(c3ccccc3OC)CC2)cc1Br	AF4-AF9 inh 27.1 | Alpha interfer inactive
C[C@@H]1CN([C@H](C)CO)C(=O)c2cc(/C=C/c3ccccc3)cnc2O[C@@H]1CN(C)C(=O)C1CCC1	none (no result: PfHsp90 yeast 2)
C[C@H](CO)N1C[C@H](C)[C@H](CN(C)C)Oc2cc(Br)ccc2S1(=O)=O	DENV2 CPE inconclusive (no result: PfHsp90 yeast 2)
COc1ccc(-c2c(C(F)(F)F)nn(C)c2NC(=O)c2cccnc2)cc1	none
NC(=NCCCCCCN=C(N)/N=C(\N)Nc1ccc(Cl)cc1)/N=C(\N)Nc1ccc(Cl)cc1	DENV2 CPE inconclusive, AF4-AF9 inh 53! (no result: rRNA inh HTS) | Alpha interfer inactive
Cn1cnc(S(=O)(=O)N[C@H]2CC[C@H](CC(=O)NCC3CCCCC3)O[C@@H]2CO)c1	none (no result: PfHsp90 yeast 2)
COCC(=O)Nc1ccc2c(c1)[C@H]1C[C@H](CC(=O)NCc3ccccc3)O[C@H](CO)[C@H]1O2	none (no result: PfHsp90 yeast 2)
CC1=NN(c2ccccc2)C(=O)/C1=C/C=C/c1ccc(N(C)C)cc1	AF4-AF9 inh 67 (no result: Cneo AK release) | Alpha interfer inactive
COC(=O)c1cc(NC(=O)c2cc(-c3ccc(Cl)cc3)oc2C(F)(F)F)ccc1N1CCOCC1	none
CN(C)CC(=O)N[C@@H]1CC[C@@H](CCNC(=O)Nc2ccc(F)cc2)O[C@@H]1CO	none (no result: PfHsp90 yeast 2)
CN(C)c1ccc(NC(=S)c2ccccn2)cc1	AF4-AF9 inh 49 | Alpha interfer inactive
O=[N+]([O-])c1ccc(/C=N\N2CCN(Cc3ccccc3Cl)CC2)cc1	none (no result: PfHsp90 yeast 2, rRNA inh HTS)
COc1ccc(CN(C)C[C@H]2Oc3ccc(NS(=O)(=O)c4ccccc4)cc3CC(=O)N([C@@H](C)CO)C[C@@H]2C)cc1	none (no result: PfHsp90 yeast 2)
COc1cc(/C=N/N=C(N)N)ccc1OCc1ccc(Cl)cc1	AF4-AF9 inh 27 | Alpha interfer inactive
Cc1ccc2c(c1)C1CN(C)CCC1N2Sc1ccccc1[N+](=O)[O-] (stereo not drawn)	AF4-AF9 inh 35 (no result: Cneo AK release) | Alpha interfer 9.3µM
Cc1noc(C)c1NC(=O)Nc1ccc2c(c1)C(=O)N([C@H](C)CO)C[C@@H](C)[C@H](CN(C)CC1CCCCC1)O2	none (no result: PfHsp90 yeast 2)
CN(C)c1ccc(C(CNC(=O)c2ccccc2)c2c[nH]c3ccccc23)cc1 (stereo not drawn)	AF4-AF9 inh 29 (no result: Cneo AK release) | Alpha interfer inactive
C[C@H](CO)N1C[C@H](C)[C@H](CN(C)C(=O)Nc2ccc3c(c2)OCO3)Oc2ccc(NS(=O)(=O)c3ccccc3)cc2C1=O	none (no result: PfHsp90 yeast 2)
CN(C(=O)c1ccc(NC(=O)Cc2ccc(NC(=O)C3CCN(C(=O)c4ccccc4)CC3)cc2)cc1)C1CC1	DENV2 CPE inconclusive, AF4-AF9 inh 37.5 | Alpha interfer inactive
Oc1c(C(c2ccc(Cl)cc2)N2CCCC2)cc(Cl)c2cccnc12 (stereo not drawn)	PfHsp90 yeast 2 128, AF4-AF9 inh 56 (no result: Cneo AK release) | Alpha interfer inactive
O=C(Cc1cccnc1)N1CC(=O)N2[C@H](C1)[C@H](c1ccc(C3=CCCC3)cc1)[C@@H]2CO	DENV2 CPE 36, AF4-AF9 inh 37 (no result: PfHsp90 yeast 2, Cneo AK release) | Alpha interfer inactive
CCCC(=O)Nc1ccc2c(c1)C(=O)N(C)C[C@@H](OC)[C@H](C)CN(C(=O)c1cnccn1)[C@H](C)CO2	none (no result: PfHsp90 yeast 2)
CN(C)c1ccc(N=C/C=C2/N(C)c3ccccc3C2(C)C)cc1	AF4-AF9 inh 48 | Alpha interfer 11µM
O=C1NC(c2cccc(Cl)c2)Oc2ccccc21 (stereo not drawn)	none
CCCN1C[C@H](C)[C@H](OC)CN(C)C(=O)c2cc(NC(=O)NC3CCCCC3)ccc2OC[C@H]1C	none (no result: PfHsp90 yeast 2)
C[C@H]1CN([C@@H](C)CO)C(=O)Cc2cc(NC(=O)c3ccncc3)ccc2O[C@H]1CN(C)C(=O)Nc1ccc2c(c1)OCO2	none (no result: PfHsp90 yeast 2)
COc1ccc(C2CC(=O)Oc3c(C(CCN4CCCC(C)C4)c4ccc(N(C)C)cc4)c(OC)cc(OC)c32)cc1 (stereo not drawn)	AF4-AF9 inh 44 | Alpha interfer 1.8µM
CCC(=O)NC(c1ccc(N(C)C)cc1)c1c(O)ccc2ccccc12 (stereo not drawn)	none | Alpha interfer inactive
CC(C)(C)c1ccc(OCCCC(=O)NC2=NCCS2)cc1	none (no result: DENV2 CPE, AF4-AF9 inh, rRNA inh HTS, S100A4 inh HTS)
CCCNC(=O)[C@H]1[C@H](CO)[C@H]2Cn3c(cccc3=O)[C@@H]1N2Cc1cccc(Cl)c1	none (no result: PfHsp90 yeast 2)
C[C@@H]1CN([C@@H](C)CO)C(=O)c2cccc(NC(=O)Nc3ccccc3)c2O[C@H]1CN(C)Cc1ccc(Oc2ccccc2)cc1	none (no result: PfHsp90 yeast 2)
Cc1nn(-c2ccccc2)c(Cl)c1/C=C1\C(=O)N(C)C(=S)N1C	AF4-AF9 inh 40 (no result: Cneo AK release) | Alpha interfer inactive
CC(=O)OCCNc1cc(N2CCN(C)CC2)c2noc3c2c1C(=O)c1ccccc1-3	AF4-AF9 inh 86 | Alpha interfer 8.6µM
COc1ccc(Nc2c(-c3cccc(OC)c3)nc3nc(C)cc(C)n23)cc1	none (no result: PfHsp90 yeast 2, Cneo AK release)
C[C@H]1CCCCO[C@H](CN(C)Cc2ccccc2)[C@@H](C)CN([C@@H](C)CO)C(=O)c2cc(N(C)C)ccc2O1	none (no result: PfHsp90 yeast 2)
CN(C)c1ccc(C=c2c3ccccc3n3c2cc(-c2ccccc2)[n+]3C)cc1	PfHsp90 yeast 2 105, AF4-AF9 inh 43 (no result: Cneo AK release) | Alpha interfer 4.4µM
CCCC(=O)NC(c1ccc(OC)cc1)c1ccc2cccnc2c1O (stereo not drawn)	AF4-AF9 inh 29 (no result: PfHsp90 yeast 2, Cneo AK release) | Alpha interfer 2.6µM
CCN1C(=O)/C(=C\C(=O)c2cccs2)c2cc(Br)ccc21	PfHsp90 yeast 2 103, AF4-AF9 inh 37 (no result: Cneo AK release) | Alpha interfer inactive
C[C@@H](O)C#Cc1ccc([C@H]2[C@H](CO)N3CCCCN(CC4CC4)C[C@@H]23)cc1	none (no result: PfHsp90 yeast 2)
CCOc1ccc(/C=N/Nc2cc(N3CCOCC3)ncn2)c(O)c1	DENV2 CPE inconclusive, AF4-AF9 inh 32 (no result: PfHsp90 yeast 2) | Alpha interfer 14µM
COc1ccc(N2CCN(c3cc(C)nc4ccc(OC)cc34)CC2)cc1	AF4-AF9 inh 34 | Alpha interfer inactive
CO[C@@H](CN(C)C(=O)C1CCOCC1)[C@H](C)CN([C@H](C)CO)S(=O)(=O)c1ccccc1	none (no result: PfHsp90 yeast 2)
CN1CCN(C(c2ccc(C(F)(F)F)cc2)c2ccc3cccnc3c2O)CC1 (stereo not drawn)	AF4-AF9 inh 85 (no result: PfHsp90 yeast 2, Cneo AK release) | Alpha interfer 2.4µM
O=C(NC1CCCCC1)C(c1cccnc1)N(C(=O)CCl)c1cccc(Cl)c1 (stereo not drawn)	AF4-AF9 inh 39 (no result: DENV2 CPE) | Alpha interfer inactive
Cc1cc(C(=O)Nc2cccc3c2O[C@@H](CN(C)Cc2ccc(Oc4ccccc4)cc2)[C@H](C)CN([C@@H](C)CO)C3=O)n(C)n1	none (no result: PfHsp90 yeast 2)
